In article PMC2570394 (Diabetes, 2008):
Where two headings read alike, the source gives them in different places.

Columns and labels:
[1] = tested on: Zucker rats; details: cited from earlier work
[2] = type: in vivo, mice (C57BL/6J; details: male, C57BL/6J, mouse, ip, 10 mg/kg
[3] = tested on: isolated soleus muscle of ob/ob mice; details: cited from earlier work
[4] = tested on: rat; details: acute intracerebroventricular injection, 3 μg/rat per day; cited from earlier work
[5] = tested on: obese Zucker rats; details: 30 mg/kg, 8 weeks; cited from earlier work
[6] = tested on: DIO rats; type: in vivo, rat
Method in brief: (§1)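 Lean or diet-induced obese rats received 6-day treatment with vehicle and pair-fed controls. Epididymal WAT and liver were freeze-clamped and kept at −80°C. Real-time qPCR used SYBR Green, ~70 ng template cDNA and primers at 0.5 μmol/l final. Relative levels came from a standard curve and were normalised to ribosomal protein S29 in WAT and cyclophilin A in liver. n=5–7, means ± SE.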

[7] = tested on: DIO rats; type: in vivo, rat; details: 6 days
Method in brief: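 Male Sprague-Dawley rats were fed a 45% high-fat diet for 8 weeks, then given vehicle or test compound for 6 days, with a vehicle pair-fed group. They were fasted overnight and anaesthetised with pentobarbital 50 mg/kg i.p. Clamps were run basal and insulin-stimulated (200 mU/ml) with D-[U-14C]glucose infusion (5 μCi/ml). A 2-deoxy-D-[1-3H]glucose bolus (30 μCi/rat) followed, and tissue 2-DG-6-P gave a utilisation index in ng/min/mg. n=5–7.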

[8] = tested on: DIO rats; type: in vivo, rat; details: 6 days; remark: listed apart in the source
[9] = tested on: DIO rats; assay: Plasma measurements after central or global CB1 blockade in DIO rats; type: in vivo; details: Central CB1 blockade, icv 5 μg/rat per day, 6 days, mean ± SE
Method in brief: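 Diet-induced obese rats (45% high-fat diet, 8 weeks) got test compound 5 μg/rat per day icv for 6 days, alongside vehicle and pair-fed controls. Plasma glucose was measured by the glucose oxidase method, and nonesterified fatty acids by commercial kit. Corticosterone and insulin were measured by double-antibody radioimmunoassay. Means ± SE.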

[10] = tested on: DIO rats; assay: Triglyceride content in epididymal WAT and plasma of DIO rats; type: in vivo, rat; details: 6 days
Method in brief: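 Diet-induced obese rats received test compound for 6 days, either 5 μg/day icv by minipump or 10 mg/kg per day i.p., alongside vehicle and pair-fed groups. Lipids were extracted from epididymal WAT. After the organic solvent was evaporated, triglyceride was measured enzymatically in duplicate. Plasma triglyceride was measured by commercial kit. n=5–7, means ± SE.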

[11] = tested on: normal rats; assay: Quantitative RT-PCR of lipid metabolism enzymes in WAT and liver of lean rats; type: in vivo, rat; details: 6 days
Method in brief: as §1

[12] = tested on: diet-induced obese (DIO) mice; details: cited from earlier work
[13] = tested on: normal rats; assay: Food intake and body weight during 6-day CB1 antagonist infusion in lean rats; type: in vivo, rat; details: 6 days; for body weight / food intake: lean rats
Method in brief: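 Rats on standard chow received test compound for 6 days, either 3 or 5 μg/rat per day icv or 5 μg/rat per day s.c. Both routes used osmotic minipumps. Vehicle was isotonic saline with 0.3% Tween 80. Icv cannula placement was checked by drinking response to icv angiotensin II (5 ng/μl). Vehicle pair-fed rats got the treated group's daily intake before dark onset. Food intake and body weight were recorded daily. n=5–7, means ± SE.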

[14] = tested on: CB1 receptor; details: by reducing food intake and increasing energy expenditure and fat oxidation; cited from earlier work
[15] = ip 10 mg/kg, 6 days, independent of hypophagia
[16] = intracerebroventricular 5 μg/rat per day
[17] = normal rats, icv 5 μg/day, similar in vehicle pair-fed group
[18] = intracerebroventricular 3 μg/rat per day
[19] = peripheral 5 μg/rat per day via subcutaneous minipumps

Compound: Cc1c(C(=O)NN2CCCCC2)nn(-c2ccc(Cl)cc2Cl)c1-c1ccc(Cl)cc1 [SR141716, Rimonabant]
- body weight [1]: maintained reduction
- food intake [1]: transient suppression
- Cmax ([2]; brain): 1010 ± 384 ng/g
- concentration at 25.1 h ([2]; brain): 186 ± 37.5 ng/g
- half-life ([2]; brain): 9.44 h
- Cmax ([2]; serum): 258 ± 58.9 ng/mL
- concentration at 25.1 h ([2]; serum): 20.5 ± 9.25 ng/mL
- half-life ([2]; serum): 6.33 h
- glucose uptake [3]: increases
- food intake [4]: decreases
- hepatic lipid metabolism [5]: food intake–independent effect
- expression of hormone-sensitive lipase and adipose triglyceride lipase ([6]; WAT, drug treatment (data not shown)): not modified
- WAT CPT-1 expression ([6]; icv 5 μg/day, 6 days): trend toward an increase
- WAT SCD-1 expression ([6]; icv 5 μg/day, 6 days, also present in pair-fed group): decrease
- liver SCD-1 expression ([6]; icv 5 μg/day, 6 days, similar decrease in vehicle pair-fed animals): decreased
- liver gene expression of lipid metabolism enzymes ([6]; ip 10 mg/kg, 6 days): No modification
- liver expression of glucose-6-phosphatase ([6]; ip 10 mg/kg, 6 days, also in vehicle pair-fed group): marked decrease
- WAT CPT-1 expression [6, 15]: increase
- WAT SCD-1 expression [6, 15]: decrease
- overall insulin sensitivity ([7]; icv 5 μg/day): failed to elicit any change
- glucose infusion rate (GIR) ([7]; icv 5 μg/day, vs vehicle): identical
- glucose uptake in skeletal muscle and WAT ([7]; icv 5 μg/day, vs vehicle): identical
- hepatic glucose production (HGP) ([7]; icv 5 μg/day, vs vehicle): identical
- overall insulin sensitivity ([7]; ip 10 mg/kg): enhanced
- hepatic glucose production (HGP) ([7]; ip 10 mg/kg, comparable in vehicle pair-fed rats): suppressed
- glucose utilization by adipose tissue ([7]; ip 10 mg/kg, food-independent effect): increased
- glucose infusion rate (GIR) ([7]; ip 10 mg/kg, similar increase in vehicle pair-fed group): higher
- decrease in food intake [8, 16]: 31%
- body weight ([8]; intracerebroventricular 5 μg/rat per day, mimicked by pair feeding): loss of body weight
- decrease in food consumption ([8]; intraperitoneal 10 mg/kg per day, P < 0.01): 40%
- Corticosterone (plasma) [9]: 59.77 ± 7.26 ng/mL
- Glucose (plasma) [9]: 3.78 ± 0.12 mmol/L
- Insulin (plasma) [9]: 0.58 ± 0.12 ng/mL
- Nonesterified fatty acids (plasma) [9]: 0.66 ± 0.13 mmol/L
- triglyceride levels in WAT ([10]; icv 5 μg/day): did not modify
- triglyceride levels in plasma ([10]; icv 5 μg/day): did not modify
- WAT triglyceride content ([10]; ip 10 mg/kg, not observed in vehicle pair-fed group): decreased
- WAT mRNA expression of lipid metabolism enzymes ([11]; lean rats, 5 μg/rat per day given peripherally): no change
- liver gene expression of key enzymes regulating triglyceride metabolism ([11]; lean rats, icv 5 μg/day): No significant difference
- WAT expression of CPT-1 [11, 17]: increased
- WAT expression of genes promoting lipogenesis and triglyceride storage (FAS, SCD-1, ACCα, LPL) [11, 17]: markedly reduced
- body weight [12]: maintained reduction
- food intake [12]: transient suppression
- body weight [13, 18]: no effect
- food intake [13, 18]: no effect
- body weight [13, 16]: loss of body weight
- body weight [13, 19]: unable to detect changes
- food intake [13, 19]: unable to detect changes
- decrease in food intake ([13]; normal rats, intracerebroventricular 5 μg/rat per day): 17%

Compound: C[C@H](NC(=O)C(C)(C)Oc1ccc(C(F)(F)F)cn1)[C@@H](Cc1ccc(Cl)cc1)c1cccc(C#N)c1 [taranabant]
- body weight [14]: weight loss
